# The source made the active and inactive calls. No cut-off for these calls is given here.
# Assays:
# HeLa [1] = assay: Induction of apoptosis in human HeLa cells assessed as early apoptotic cells at 3 uM after 24 hrs using FITC-conjugated annexin V and propidium iodide staining by flow cytometry; assay type: functional
# Summary of the method: (§1)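 Cells were seeded at 0.25–0.5 × 10^6. After 24 h they were exposed to drug for 24 h, then kept in drug-free medium for a further 24 h. About 10,000 events were read (488/525 and 488/675 nm). Early apoptosis was AnnexinV+/PI−; late apoptosis was AnnexinV+/PI+.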
# A2780 = assay: Antiproliferative activity against human A2780 cells after 48 hrs by sulforhodamine B assay; assay type: functional; settings: A2780, 48 h
# Summary of the method: (§2)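 SRB assay in RPMI 1640 with 5% heat-inactivated FCS and 2 mM L-glutamine at 37 °C. Seeding was 15,000 cells/well for WiDr, T-47D and HeLa, and 10,000 for A2780, SW1573 and HBL-100. Compound was added on day 1 from DMSO stock (400× top final; 0.25% v/v DMSO control), in triplicate dilutions over 1–100, for 48 h. Cells were fixed with cold 50% TCA for 60 min at 4 °C and read at OD 492 nm. Percentage growth was calculated from T0 and end OD by NCI formulas, as means ± SD of 3–5 experiments.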
# HeLa [2] = assay: Antiproliferative activity against human HeLa cells after 48 hrs by sulforhodamine B assay; assay type: functional; summary of the method: as §2
# WiDr [3] = assay: Induction of apoptosis in human WiDr cells assessed as early apoptotic cells at 3 uM after 24 hrs using FITC-conjugated annexin V and propidium iodide staining by flow cytometry; assay type: functional; summary of the method: as §1
# WiDr [4] = assay: Induction of apoptosis in human WiDr cells assessed as late apoptotic cells at 3 uM after 24 hrs using FITC-conjugated annexin V and propidium iodide staining by flow cytometry; assay type: functional; summary of the method: as §1
# WiDr [5] = assay: Antiproliferative activity against human WiDr cells after 48 hrs by sulforhodamine B assay; assay type: functional; summary of the method: as §2
# HBL-100 [6] = assay: Antiproliferative activity against human HBL100 cells after 48 hrs by sulforhodamine B assay; assay type: functional; settings: HBL-100, 48 h; summary of the method: as §2
# SW1573 [7] = assay: Antiproliferative activity against human SW1573 cells after 48 hrs by sulforhodamine B assay; assay type: functional; settings: SW1573, 48 h; summary of the method: as §2
# T47D = assay: Antiproliferative activity against human T47D cells after 48 hrs by sulforhodamine B assay; assay type: functional; summary of the method: as §2
# HeLa [8] = assay: Induction of apoptosis in human HeLa cells assessed as late apoptotic cells at 3 uM after 24 hrs using FITC-conjugated annexin V and propidium iodide staining by flow cytometry; assay type: functional; summary of the method: as §1
# HBL-100 [9] = assay: Cell cycle arrest in human HBL100 cells assessed as accumulation at sub G1 phase at 3 to 5 uM after 24 hrs using propidium iodide staining by flow cytometry; assay type: functional, cell-based
# Summary of the method: (§3)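 Cells were seeded at 2.5–5 × 10^5 per well. After 24 h they were dosed at 1, 2, 3 and 5 for 24 h, then trypsinized and fixed overnight in ice-cold 70% ethanol at −20 °C. Samples were RNase-treated for 30 min at 37 °C in the dark and stained with propidium iodide. DNA content was read by flow cytometry on 25,000 cells/sample, giving sub-G1, G0/G1, S and G2/M fractions.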
# HeLa [10] = assay: Decrease in cyclin D1 expression in human HeLa cells at 10 uM by Western blot analysis; assay type: functional, cell-based; settings: TDE = time-dependent effect
# Summary of the method: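 HeLa cells were treated for 12 and 24 h, then lysed on ice in Tris pH 8.0/NaCl/NP-40/SDS/EDTA buffer with protease and phosphatase inhibitors, and cleared at 10,000 g. Proteins were run by SDS–PAGE and transferred to PVDF. Blots were probed with anti-cyclin D1, followed by HRP secondary for 30 min. Bands were detected by luminol chemiluminescence with p-iodophenol enhancement.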
# HBL-100 [11] = assay: Cell cycle arrest in human HBL100 cells assessed as accumulation at S phase at 1 to 2 uM after 24 hrs using propidium iodide staining by flow cytometry; assay type: functional, cell-based; summary of the method: as §3
# SW1573 [12] = assay: Cell cycle arrest in human SW1573 cells assessed as accumulation at S phase at 1 to 2 uM after 24 hrs using propidium iodide staining by flow cytometry; assay type: functional, cell-based; summary of the method: as §3
# SW1573 [13] = assay: Cell cycle arrest in human SW1573 cells assessed as accumulation at sub G1 phase at 3 to 5 uM after 24 hrs using propidium iodide staining by flow cytometry; assay type: functional, cell-based; summary of the method: as §3
# SW1573 [14] = assay: Cell cycle arrest in human SW1573 cells assessed as accumulation at G0/G1 phase at 1 to 2 uM after 24 hrs using propidium iodide staining by flow cytometry; assay type: functional, cell-based; summary of the method: as §3
# HBL-100 [15] = assay: Cell cycle arrest in human HBL100 cells assessed as accumulation at G0/G1 phase at 1 to 2 uM after 24 hrs using propidium iodide staining by flow cytometry; assay type: functional, cell-based; summary of the method: as §3
Compound,Activity (HeLa [1]) [%],GI50 (A2780) [nM],GI50 (HeLa [2]) [nM],Activity (WiDr [3]) [%],Activity (WiDr [4]) [%],GI50 (WiDr [5]) [nM],GI50 (HBL-100 [6]) [nM],GI50 (SW1573 [7]) [nM],GI50 (T47D) [nM],Activity (HeLa [8]) [%],Activity (HBL-100 [9]),Activity (HeLa [10]),Activity (HBL-100 [11]),Activity (SW1573 [12]),Activity (SW1573 [13]),Activity (SW1573 [14]),Activity (HBL-100 [15])
CC(=O)O[C@H]1OC=C[C@H]2[C@@H]1[C@H](C)C[C@H]2O[Si](c1ccccc1)(c1ccccc1)C(C)(C)C,18,1240,1680,23,2.4,1130,380,430,1620,12,,,,,,,
CC(=O)O[C@@H]1OC=C[C@@H]2[C@H]1[C@@H](C)C[C@H]2O[Si](c1ccccc1)(c1ccccc1)C(C)(C)C,18,1590,1860,33,3.7,1260,500,590,1460,25,Active,tde,inactive,inactive,Active,Active,Active
OC[C@H]1O[C@@H](O[C@@H]2OC=C[C@H]3[C@H](O)[C@@H]4O[C@]4(CO)[C@@H]23)[C@H](O)[C@@H](O)[C@@H]1O [CATALPOL],,> 100000,> 100000,,,> 100000,> 100000,> 100000,> 100000,,,,,,,,

# From ChEMBL document CHEMBL1156976, “Enhancement of antiproliferative activity by molecular simplification of catalpol” (2010)
